The entries come from a sample that favours hits as a whole.
INS-1E rescue: preserves ATP levels in cytokine-treated INS-1E cells; AID 488910; hit rate 0.1% among 20,000; INS-1E cytokine-induced death, ATP luminescence, 48 h; normalised: neutral wells 0, positive control 100; protection from cytokine-induced ATP loss, % at 10 µM;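 active means mean replicate protection from cytokine-induced ATP loss at least 50% and at least 75% of replicates each reaching 50%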
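Test system: INS-1E rat cells | Quantity: 8000 cells per well | Medium: Phenol-red-free RPMI with 5% fetal bovine serum | Reagent: Cytokine cocktail of IFN-γ, TNF-α and IL-1β | Doses: One compound concentration, pin transfer | Timing: 48 h co-treatment, 10 min post-lysis read | Technique: Luminescent ATP assay (CellTiter-Glo)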
A1 apoptosis 2: A1 inhibition read as caspase activation | caspase activation, % (test concentration not listed) | MEF A1-2A-BIM cells, caspase-Glo luminescence, 3 h; percent of clofoctol response, DMSO zero | 24,000 tested, under 10 active; in the data active means caspase activation above about 5.9%
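System: mouse embryonic fibroblasts co-expressing A1 and BIM (A1-2A-BIM), primed for A1 dependence; amount: 2500 cells/well; doses: 50 nL pinned compound; schedule: cells settled overnight, compound exposure 3 h at 37 °C, 5% CO2; detection: Caspase-Glo 3/7 luminescence, 1 h at room temperature; read-out: Caspase-3/7 activation, seen as rise in luminescence signal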
T cruzi intra: intracellular Trypanosoma cruzi inhibition; AID 651903; hit rate 4.9% among 22,000; intracellular Trypanosoma cruzi in host cells, plate reader; activity score (inhibition), % at 5.01 µM; in the data active means activity score above about 55%;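 further: parasites and compound incubated about four days before reading; 0% = median of neutral control wells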
* hit, by the source's call; ? = inconclusive; . = no result given.

SMILES | INS-1E rescue | A1 apoptosis 2 | T cruzi intra
C[C@H](CO)N1C[C@H](C)[C@H](CN(C)Cc2ccc(Oc3ccccc3)cc2)Oc2ccc(NC(=O)Nc3ccc(F)cc3)cc2CC1=O | -52.3 | . | 61.8*
O=C(O)C1=C[C@@H](C2CCCC2)C[C@@H](OCCCCO)O1 | . | 0.2 | .
C[C@@H]1CN([C@H](C)CO)C(=O)c2cccc(NC(=O)Nc3ccc(C(F)(F)F)cc3)c2O[C@H]1CN(C)C(=O)Nc1ccc(C(F)(F)F)cc1 | -70.7 | -0.4 | 75.2*
Cc1noc(C)c1S(=O)(=O)Nc1ccc2c(c1)CC(=O)N([C@@H](C)CO)C[C@H](C)[C@@H](CN(C)Cc1ccc(-c3ccccc3)cc1)O2 | -3.5 | 0.1 | 66.2*
C[C@H]1CCCCO[C@@H](CN(C)C(=O)C2CCCCC2)[C@@H](C)CN([C@@H](C)CO)C(=O)c2cc(NC(=O)Nc3ccc(C(F)(F)F)cc3)ccc2O1 | . | 1.0 | .
C[C@@H]1CN([C@H](C)CO)C(=O)Cc2cc(NC(=O)Cc3ccccc3)ccc2O[C@H]1CN(C)Cc1ccc(-c2ccccc2)cc1 | 0.5 | . | 65.2*
Cc1ccc(S(=O)(=O)Nc2ccc3c(c2)CC(=O)N([C@@H](C)CO)C[C@@H](C)[C@@H](CN(C)Cc2ccc(-c4ccccc4)cc2)O3)cc1 | -8.8 | -1.2 | 71.2*
C[C@@H]1CCCCO[C@H](CN(C)Cc2ccc(Cl)c(Cl)c2)[C@@H](C)CN([C@H](C)CO)C(=O)c2cc(NC(=O)Nc3ccc(F)cc3)ccc2O1 | -9.0 | -0.1 | 85.9*
C[C@@H]1CN([C@@H](C)CO)C(=O)Cc2cc(NC(=O)c3ccncc3)ccc2O[C@@H]1CN(C)Cc1ccc2c(c1)OCO2 | -11.8 | 1.0 | -5.9
C[C@H]1CN([C@@H](C)CO)C(=O)c2cc(NS(=O)(=O)c3ccc(Cl)cc3)ccc2O[C@@H]1CN(C)Cc1ccc(Cl)c(Cl)c1 | -12.9 | 0.5 | 46.2
C[C@H](CO)N1C[C@H](C)[C@@H](CN(C)Cc2ccc(-c3ccccc3)cc2)Oc2ccc(NC(=O)Nc3ccc(F)cc3)cc2C1=O | -6.8 | -1.4 | 10.2
COc1ccc(NC(=O)Nc2ccc3c(c2)C(=O)N([C@@H](C)CO)C[C@H](C)[C@@H](CN(C)S(=O)(=O)c2ccccc2)OCCCC[C@@H](C)O3)cc1 | . | 0.2 | .
C[C@@H]1CN([C@H](C)CO)C(=O)Cc2cc(NC(=O)Nc3ccc4c(c3)OCO4)ccc2O[C@H]1CN(C)Cc1ccc(C(=O)Nc2ccccc2N)cc1 | . | -0.5 | .
Cc1noc(C)c1S(=O)(=O)Nc1ccc2c(c1)C(=O)N([C@H](C)CO)C[C@H](C)[C@@H](CN(C)Cc1ccc(C(=O)O)cc1)OCCCC[C@@H](C)O2 | -5.2 | . | -11.4
CNC[C@H]1Oc2ccc(NC(=O)C3CC3)cc2C(=O)N([C@@H](C)CO)C[C@@H]1C | 5.7 | -0.8 | -10.8
CC(C)NC(=O)Nc1ccc2c(c1)C(=O)N([C@H](C)CO)C[C@H](C)[C@@H](CN(C)C(=O)Cc1ccccc1)OCCCC[C@@H](C)O2 | 3.5 | -0.5 | -2.3
C[C@@H]1CCCCO[C@@H](CN(C)CC2CCCCC2)[C@H](C)CN([C@H](C)CO)C(=O)c2cc(NC(=O)Nc3ccc(C(F)(F)F)cc3)ccc2O1 | . | 8.3* | .
C[C@@H]1CCCCO[C@H](CN(C)S(=O)(=O)c2ccc(F)cc2)[C@@H](C)CN([C@H](C)CO)C(=O)c2cc(NC(=O)Nc3ccc(F)cc3)ccc2O1 | -7.1 | 0.3 | 13.7
C[C@@H]1CN([C@H](C)CO)C(=O)CCCn2cc(nn2)CO[C@H]1CN(C)C(=O)C1CCCCC1 | 4.7 | . | -17.3
C[C@@H]1CN([C@@H](C)CO)C(=O)c2cc(NS(=O)(=O)c3ccc(F)cc3)ccc2O[C@@H]1CN(C)Cc1ccc(C(F)(F)F)cc1 | -31.5 | -1.5 | ?
C[C@H]1CN([C@@H](C)CO)C(=O)c2cccc(NC(=O)Nc3ccccc3)c2O[C@@H]1CN(C)S(=O)(=O)c1ccccc1 | -2.3 | . | 3.5
C[C@H]1CN([C@@H](C)CO)C(=O)c2cc(NS(=O)(=O)c3ccccc3)ccc2O[C@@H]1CN(C)Cc1ccc(Cl)c(Cl)c1 | -6.5 | . | 61.6*
Cc1noc(C)c1S(=O)(=O)N(C)C[C@@H]1Oc2ccc(NS(=O)(=O)c3cccs3)cc2C(=O)N([C@@H](C)CO)C[C@@H]1C | . | 1.6 | .
C[C@H]1CN([C@@H](C)CO)C(=O)Cc2cc(NC(=O)Nc3ccc(F)cc3)ccc2O[C@H]1CN(C)Cc1ccccc1 | -9.9 | 1.3 | 25.2
C[C@@H]1CCCCO[C@H](CN(C)C(=O)Nc2ccc(C(F)(F)F)cc2)[C@@H](C)CN([C@H](C)CO)C(=O)c2cc(NC(=O)C3CCCCC3)ccc2O1 | -28.2 | . | 72.0*
SMILES | INS-1E rescue | A1 apoptosis 2 | T cruzi intra
C[C@H](CO)N1C[C@H](C)[C@@H](CN(C)C(=O)Nc2cccc3ccccc23)Oc2ccc(NS(=O)(=O)c3ccc(Cl)cc3)cc2C1=O | -4.8 | . | 1.6
C[C@H]1CN([C@@H](C)CO)C(=O)Cc2cc(NC(=O)Nc3ccc(C(F)(F)F)cc3)ccc2O[C@@H]1CN(C)CC1CCCCC1 | -41.6 | 0.4 | 63.2*
CNC[C@@H]1OCCCC[C@@H](C)Oc2ccc(NC(=O)Nc3ccccc3)cc2C(=O)N([C@H](C)CO)C[C@@H]1C | 14.5 | 0.7 | -30.7
C[C@@H]1CCCCO[C@H](CN(C)C(=O)NC2CCCCC2)[C@H](C)CN([C@@H](C)CO)C(=O)c2cc(NC(=O)Nc3ccc(C(F)(F)F)cc3)ccc2O1 | . | 1.3 | .
Cc1cc(C(=O)Nc2cccc3c2O[C@@H](CN(C)C(=O)NC2CCCCC2)[C@H](C)CN([C@H](C)CO)C3=O)n(C)n1 | 4.7 | -0.3 | 1.8
C[C@H]1CN([C@@H](C)CO)C(=O)c2cc(NC(=O)NC3CCCCC3)ccc2O[C@@H]1CN(C)Cc1ccc2c(c1)OCO2 | -8.0 | 0.7 | -5.3
C[C@H](CO)N1C[C@H](C)[C@H](CN(C)C(=O)Nc2ccc(F)cc2)Oc2c(NC(=O)Nc3cccc4ccccc34)cccc2C1=O | -102.0 | 0.8 | 70.8*
COc1ccc(NC(=O)Nc2cccc3c2O[C@@H](CN(C)Cc2ccc(Oc4ccccc4)cc2)[C@@H](C)CN([C@@H](C)CO)C3=O)cc1 | -38.6 | -0.9 | 35.5
C[C@@H]1CN([C@H](C)CO)C(=O)c2cccc(NC(=O)CCCCCC(=O)Nc3ccccc3N)c2O[C@@H]1CN(C)Cc1ccc(-c2ccccc2)cc1 | 6.9 | -0.3 | ?
Cc1cc(C(=O)Nc2cccc3c2O[C@@H](CN(C)C(=O)Nc2ccccc2)[C@@H](C)CN([C@H](C)CO)C3=O)n(C)n1 | 4.5 | -1.3 | 60.7*
C[C@H]1CN([C@@H](C)CO)C(=O)c2cc(NC(=O)Cc3cn(C)c4ccccc34)ccc2O[C@@H]1CN(C)Cc1ccc(-c2ccccc2)cc1 | -10.3 | 1.4 | 74.8*
C[C@H](CO)N1C[C@H](C)[C@H](CN(C)Cc2ccc(C(=O)Nc3ccccc3N)cc2)Oc2c(NS(=O)(=O)c3ccc(Cl)cc3)cccc2C1=O | -6.1 | 1.5 | 52.8
C[C@@H]1CN([C@H](C)CO)C(=O)c2cccc(NC(=O)c3ccncc3)c2O[C@@H]1CN(C)Cc1ccc(Oc2ccccc2)cc1 | -15.9 | -1.2 | 81.0*
Cc1ccc(S(=O)(=O)Nc2cccc3c2O[C@H](CN(C)S(=O)(=O)c2ccc(F)cc2)[C@H](C)CN([C@H](C)CO)C3=O)cc1 | 1.1 | . | -4.5
